Hits are enriched below; roughly 1.8% of the tested compounds scored in any of these assays.
zVAD death inh: inhibitors of zVAD-triggered necroptosis, primary screen, L929 cells. L929 zVAD necroptosis rescue, ATP luminescence, 24 h; with zVAD 60 µM. viability rescue, % at 10 µM. 220,000 tested, 0.38% active;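 active = activation, scaled between plate controls, above about 75%, limit read from the data; inactive = activation under that limit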
Furin inhibitor: human furin inhibitors, primary screen, biochemical, fluorescence intensity; purified furin, fluorogenic substrate cleavage; AID 463115, 2010; 220,000 tested, 0.061% active; inhibition, % at 20 µM or 30 µM; in the data active = inhibition above about 25%
Target sequence (P09958 108-714 limits assumed): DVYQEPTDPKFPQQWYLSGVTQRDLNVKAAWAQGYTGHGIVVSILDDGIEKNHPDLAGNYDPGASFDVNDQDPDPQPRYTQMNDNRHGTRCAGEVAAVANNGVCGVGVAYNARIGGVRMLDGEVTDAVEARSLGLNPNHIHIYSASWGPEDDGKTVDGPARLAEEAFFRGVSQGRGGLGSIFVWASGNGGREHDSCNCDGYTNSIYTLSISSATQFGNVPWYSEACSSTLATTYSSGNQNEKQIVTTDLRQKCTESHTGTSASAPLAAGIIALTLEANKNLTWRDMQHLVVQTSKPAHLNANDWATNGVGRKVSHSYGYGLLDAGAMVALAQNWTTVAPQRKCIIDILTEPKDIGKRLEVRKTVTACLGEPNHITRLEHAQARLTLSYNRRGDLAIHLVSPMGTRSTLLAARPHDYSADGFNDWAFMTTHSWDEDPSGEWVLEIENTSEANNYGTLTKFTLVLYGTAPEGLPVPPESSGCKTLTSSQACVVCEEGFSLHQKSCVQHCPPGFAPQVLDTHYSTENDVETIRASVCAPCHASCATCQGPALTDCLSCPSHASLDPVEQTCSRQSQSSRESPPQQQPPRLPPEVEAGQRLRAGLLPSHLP
HSV replic up: enhancers of HSV replication in host cells, fold increase, host cell viability. HSV replication augmentation in cells. maximum fold increase. 220,000 tested, 0.005% active. AID 1956, 2009; in the data active = maximum fold increase above about 1.5; inconclusive = no clear call, values can overlap the other calls; tested in PC3 cells
TNF necrop inh: inhibitors of TNF-alpha triggered necroptosis, primary screen, cell-based, Jurkat FADD-/-, single concentration; Jurkat FADD-/- TNF necroptosis rescue, ATP luminescence, 24 h; 0 = TNF only, 100 = no-TNF cells; activation (protection from cell death), % at 10 µM; 220,000 tested, 0.068% active; AID 463075, 2010;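 active = activation, meaning protection from cell death, of at least 50% relative to plate controls; inactive = activation below 50%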;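 also: necroptosis triggered by 40 ng/mL TNF-alpha added together with compound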
Dynein transport: inhibitors of GR-EGFP nuclear translocation, primary screen, dynein cargo transport inhibitor project, imaging, high-content, 3617.4 mouse cells; 220,000 tested, 0.47% active; AID 1381, 2008; z-score, hits read low; test concentration mostly 20 µM; stimulated with dexamethasone, 1 µM; stronger effect = lower value;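 active = plate z-score of nuclear minus cytoplasmic receptor signal below a set negative limit, without overly bright fluorescence or cell loss, cut at about -3.5 in these data, passing the limit was not always enough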;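 also: z-score of nuclear minus cytoplasmic ring GR-EGFP intensity difference per well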
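Buffer or medium: Induction medium lacking tetracycline, stripped serum | Also added: Dexamethasone agonist, 1.0 µM final, for 30 min | Timing: 48 h induction, 1 h compound, 30 min dex at 37 °C | Detection: Formaldehyde fixation, Hoechst nuclear stain, 10x automated fluorescence imaging | Measure: Nuclear versus cytoplasmic GR-EGFP signal, averaged per well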
Autophagy HCS: autophagy modulators in MEF cells, primary screen, imaging, high-content, MEF GFP-LC3; 190,000 tested, 0.98% active; calls only at 10 µM (by protocol); MEF GFP-LC3 puncta imaging; test concentration mostly 10 µM; AID 463193, 2010;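 active = percentage of spot-positive cells more than 3 SD above its plate mean, without a fluorescence outlier flag or 80% toxicity; inconclusive = no clear call, values can overlap the other calls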
A number is an active result; n = inactive; u = inconclusive; x = not tested or not shown; + = active, no number.

SMILES | zVAD death inh | Furin inhibitor | HSV replic up | TNF necrop inh | Dynein transport | Autophagy HCS
COc1ccc(CCNc2nc3ccccc3n3nnnc23)cc1OC | n | n | n | n | n | n
Cc1ccc(-n2nnnc2-c2ccccc2)cc1 | n | n | n | n | n | n
O=C(Nc1ccc(Cl)cn1)C1COc2ccccc2O1 (stereo not given) | n | n | n | 89 | n | n
N#CC1=C(N)Oc2c(ccc3ccccc23)C1c1cccs1 (stereo not given) | n | n | n | n | n | +
O=C(Nc1ccc(N2CCCCC2)cc1)c1cc([N+](=O)[O-])cc([N+](=O)[O-])c1 | n | n | n | n | n | +
CC1(C)CC(=O)C(C=Nc2cccnc2)=C(O)C1 | n | 40.9 | n | n | n | n
COc1ccc(C(=O)CC(Nc2ccc([N+](=O)[O-])cc2)c2ccc(OC)cc2)cc1 (stereo not given) | n | n | n | n | n | n
Cc1ccc(S(=O)(=O)CCSc2nc(C)cc(C(F)(F)F)c2C#N)cc1 | x | n | n | n | n | +
N#C/C(=C/c1ccc(Br)o1)C(N)=S | n | n | n | n | -4.1 | x
CCc1ccc2nc(SCC(=O)N3CC(=O)Nc4ccccc43)c(C#N)cc2c1 | x | n | n | n | n | +
Cc1cc(NC(=O)COC(=O)C(Cc2ccccc2)NC(=O)c2ccco2)no1 (stereo not given) | n | n | n | n | n | +
CC(C)Cn1c(N)c(C(=O)CSc2nc3ccccc3n2C)c(=O)n(C)c1=O | n | n | n | n | n | n
Brc1ccc(-c2cnco2)cc1 | n | n | n | n | n | n
Cc1ccnc(SCc2cc(=O)c(OC(=O)c3ccc(Cl)c([N+](=O)[O-])c3)co2)n1 | n | 25 | n | n | n | n
CC(OC(=O)c1oc2ccccc2c1CSC1CCCCC1)C(=O)NC(N)=O (stereo not given) | n | n | n | n | n | n
O=C(NC1CCS(=O)(=O)C1)c1cc(-c2ccccc2)nc2ccccc12 (stereo not given) | n | n | n | n | n | n
FC(F)(F)c1ccc(C2[C@H]3CN(CC4CCCCC4)[C@H](c4ccccc4)C34CC2(c2cccnc2)C4)cc1 (stereo not given in full) | n | n | n | n | n | x
COc1cccc(N=Nc2c(N)[nH]n3c(=O)c4c(nc23)CCCC4)c1 | n | n | n | n | n | +
CN1/C(=C/C(=O)c2ccc(Cl)cc2)Sc2cc3c(cc21)OCO3 | n | n | n | n | n | +
O=C(Cc1cccs1)Nc1cccc(-c2nnc(-c3ccco3)o2)c1 | n | n | n | n | n | n
Cc1ccccc1C(=O)N1CCc2ccccc2C1 | n | n | x | n | n | n
O=C(NC1CCCC1)c1cnn2c(C(F)(F)F)cc(-c3ccc4c(c3)OCO4)nc12 | n | n | n | n | n | +
Cc1ccc(-c2nnc(-c3ccc(NC(=O)Cc4cccs4)cc3)o2)cc1 | n | n | n | n | n | +
CC[n+]1c(/C=C/c2c[nH]c3ccccc23)ccc2cc(C)ccc21 | n | n | x | n | n | +
CC(=O)N1CC[n+]2c(-c3ccc(Cl)cc3)csc21 | x | n | n | n | n | +
SMILES | zVAD death inh | Furin inhibitor | HSV replic up | TNF necrop inh | Dynein transport | Autophagy HCS
O=C(CCl)Nc1ccc2c(c1)OCO2 | n | n | n | n | n | n
O=C(Nc1cccc(Cl)c1)c1cc(S(=O)(=O)NCCc2ccc(Cl)cc2)ccc1F | n | n | n | n | n | n
COc1ccc(OC)c(Nc2nc(-c3cccc([N+](=O)[O-])c3)nc3ccccc23)c1 | n | n | n | n | n | +
C/C(=N\NC(=O)c1n[nH]c2c1CCC2)c1ccco1 | n | n | n | n | n | x
CCCCn1nc(C(=O)Oc2ccc3c(C)cc(=O)oc3c2)c2ccccc2c1=O | n | n | n | n | n | n
CCOc1ccccc1N1CC(C(=O)Nc2ccc3c(c2)OCCO3)CC1=O (stereo not given) | n | n | n | n | n | +
Nc1c(C(=O)NC23CC4CC(CC(C4)C2)C3)sc2nc3c(c(C(F)(F)F)c12)CCC3 | n | n | n | n | n | +
O=C(CN(Cc1ccccc1)C(=O)CSc1nnc(COc2ccccc2)o1)NC1CCCC1 | n | n | u | n | n | n
Cc1cc(NC(=O)/C(C#N)=C/c2ccc(-c3cccc(C(F)(F)F)c3)o2)n(-c2ccccc2)n1 | n | n | x | n | n | n
Cc1ccc(CN2C(=O)N/C(=C\c3ccc(N4CCOCC4)cc3)C2=O)cc1 | n | n | n | n | n | n
C#C[C@]1(O)CC[C@H]2[C@@H]3CCc4cc(OC)ccc4[C@H]3CC[C@@]21C | n | n | n | n | n | +
O=C(Nc1ccc(N2CCCC2)cc1)c1ccc([N+](=O)[O-])cc1Cl | n | n | n | n | n | n
CC(=O)N1CC=C2C(C#N)=C(N)C(C#N)(C#N)[C@H](c3ccoc3)[C@H]2C1 | n | n | n | n | n | n
N=c1n(CCN2CCCCC2)c2ccccc2n1CC(O)c1cccc(Br)c1 (stereo not given) | n | n | n | n | n | n
O=C(c1ccc([N+](=O)[O-])cc1)N1CCSC1c1ccccc1Cl (stereo not given) | n | n | n | 50.9 | n | n
N#CC1=C(N)Oc2cc(O)ccc2C1c1cccs1 (stereo not given) | n | n | u | n | n | n
Cc1ccc(Cn2c(-n3nc(C)cc3C)nc3c2c(=O)[nH]c(=O)n3C)cc1 | n | n | n | n | n | n
CCOC(=O)C(=O)N(CC)C1CCS(=O)(=O)C1 (stereo not given) | n | n | n | n | n | x
O=C(CCSCc1ccc(Cl)cc1)NCc1cccnc1 | n | n | n | n | n | n
COC(C(=O)Nc1cccc(F)c1)c1ccccc1 (stereo not given) | n | n | n | 79 | n | n
Cc1ccc(C(=O)CC2(O)C(=O)N(C)c3ccccc32)o1 (stereo not given) | n | n | n | n | n | +
CC(C)CC(=O)Nc1ccc2c(c1)OCO2 | n | n | n | n | n | +
COc1ccc(C(=O)c2ccc(OC)c(N)c2)cc1N | n | n | n | n | n | +
COCCn1c(SCC(=O)Nc2ccccc2C)nc2c(oc3ccccc32)c1=O | n | n | n | n | n | n
Cn1cc(/C=N/NC(=O)c2cccc([N+](=O)[O-])c2)c2ccccc21 | n | n | n | n | n | n
Cc1ccc(/C=[N+](\[O-])c2ccc(N(C)C)cc2)c2nsnc12 | n | n | u | n | n | n
